Calls of active or inactive are those of the source. The rule behind the calls is not given here.
Assays:
[1] = target: Integrin alpha-IIb/beta-3 (Homo sapiens, UniProt P05106+P08514); assay: Inhibition of human integrin alpha2b beta3 receptor by fibrinogen competitive binding assay; assay type: protein-complex assay
In short: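 Platelet αIIbβ3, affinity-purified, adsorbed at 1 μg/mL in Tris buffer (2 mM CaCl2, 1 mM MgCl2 and MnCl2, pH 7.5) for 1 h at room temperature, then blocked with 1% albumin. Exposed 30 min to excess biotinylated fibrinogen with varied compound levels. Detection used anti-biotin–alkaline phosphatase and p-nitrophenyl phosphate, read at 405 nm. IC50 derived from at least two pooled dose-response experiments.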

Integrin alpha-V/beta-3 = Integrin alpha-V/beta-3 (Homo sapiens, UniProt P05106+P06756); assay: Inhibition of human integrin alphav beta3 receptor by biotinylated vitronectin competitive binding assay; assay type: protein-complex assay
In short: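 Placenta-derived human αvβ3 adsorbed at 500 ng/mL in Tris buffer (2 mM CaCl2, 1 mM MgCl2 and MnCl2, pH 7.5), 1 h RT, then blocked with 1% albumin. Incubated 30 min with excess biotinylated vitronectin plus graded compound. Bound ligand detected with anti-biotin–alkaline phosphatase and p-nitrophenyl phosphate at 405 nm. IC50 taken from pooled dose-response curves of at least two experiments.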

Homo sapiens = organism: Homo sapiens; assay: Selectivity index, ratio of IC50 for human integrin alpha2b beta3 receptor to IC50 for human integrin alphav beta3 receptor
HOP = assay: Inhibition of HOP cell adhesion on vitronectin coated plate by colorimetric method; assay type: functional, cell-based; details: Homo sapiens
In short: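 HOP cells (bone marrow stromal, second subculture) preincubated 1 h at 37 °C with compound (10-4 to 10-12 M final) in serum-free IMDM, then 100 μL of 32000 cells/mL seeded on wells coated with human plasma vitronectin (5 μg/mL); adhesion 30 min at 37 °C. Adherent cells read via p-nitrophenyl N-acetyl β-D-glucosaminide hydrolysis, 405 nm. Expressed as absorbance ratio to untreated cells; ≥2 experiments, n = 6 wells.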

SMILES	IC50 [1] [µM]	IC50 (Integrin alpha-V/beta-3) [µM]	Ratio IC50 (Homo sapiens)	Activity (HOP)
Cc1ccnc(NCCCCOc2ccc(C[C@H](NS(=O)(=O)c3cccc(C(F)(F)F)c3)C(=O)O)cc2NC(=O)COCCOCCOCCN)c1	0.028	0.0009	31	
N=C(N)NCCC[C@H](NC(=O)CN)C(=O)NCC(=O)N[C@@H](CC(=O)O)C(=O)N[C@@H](CO)C(=O)O				Active
NCCCOc1ccc(C[C@H](NS(=O)(=O)c2cccc(C(F)(F)F)c2)C(=O)O)cc1N	0.429	0.138	3.1	
Nc1cc(C[C@H](NS(=O)(=O)c2cccc(C(F)(F)F)c2)C(=O)O)ccc1OCCCc1ccc2c(n1)NCCC2	0.141	0.0001	1410	
N=C(N)NCCCCOc1ccc(C[C@H](NS(=O)(=O)c2cccc(C(F)(F)F)c2)C(=O)O)cc1N	0.0073	0.0017	4.3	
Nc1cc(C[C@H](NS(=O)(=O)c2cccc(C(F)(F)F)c2)C(=O)O)ccc1OCCCCc1ccc2c(n1)NCCC2	0.355	0.0011	323	
CC(=O)Nc1cc(C[C@H](NS(=O)(=O)c2cccc(C(F)(F)F)c2)C(=O)O)ccc1OCCCc1ccc2c(n1)NCCC2	0.071	0.0006	118	Active
CC(=O)Nc1cc(C[C@H](NS(=O)(=O)c2cccc(C(F)(F)F)c2)C(=O)O)ccc1OCCCCNc1cc(C)ccn1	0.038	0.0007	54	
NC(N)=NCCCOc1ccc(C[C@H](NS(=O)(=O)c2cccc(C(F)(F)F)c2)C(=O)O)cc1N	0.027	0.0076		
COCCOCCOCCOCC(=O)Nc1cc(C[C@H](NS(=O)(=O)c2cccc(C(F)(F)F)c2)C(=O)O)ccc1OCCCCNc1cc(C)ccn1	0.061	0.0005	122	
Nc1cc(C[C@H](NS(=O)(=O)c2cccc(C(F)(F)F)c2)C(=O)O)ccc1OCCCCNC1=NCCCN1			126	
Nc1cc(C[C@H](NS(=O)(=O)c2cccc(C(F)(F)F)c2)C(=O)O)ccc1OCCCNc1ccccn1	0.036	0.0012	30	
NCCCCOc1ccc(C[C@H](NS(=O)(=O)c2cccc(C(F)(F)F)c2)C(=O)O)cc1N	0.154	0.428	0.35	
Cc1ccnc(NCCCCOc2ccc(C[C@H](NS(=O)(=O)c3cccc(C(F)(F)F)c3)C(=O)O)cc2NC(=O)COCCOCCOCCOCCOCCOCCN)c1	0.038	0.0008	47	
Nc1cc(C[C@H](NS(=O)(=O)c2cccc(C(F)(F)F)c2)C(=O)O)ccc1OCCCNC1=NCCCN1			5.5	
Cc1ccnc(NCCCCOc2ccc(C[C@H](NS(=O)(=O)c3cccc(C(F)(F)F)c3)C(=O)O)cc2N)c1	0.106	0.0006	177	Active
Nc1cc(C[C@H](NS(=O)(=O)c2cccc(C(F)(F)F)c2)C(=O)O)ccc1OCCCN=C1NCCCN1	0.0213	0.0039		
Nc1cc(C[C@H](NS(=O)(=O)c2cccc(C(F)(F)F)c2)C(=O)O)ccc1OCCCCNc1ccccn1	0.07	0.0014	50	
N=C(N)NCCCOc1ccc(C[C@H](NS(=O)(=O)c2cccc(C(F)(F)F)c2)C(=O)O)cc1N			3.5	
Cc1cccc(NCCCCOc2ccc(C[C@H](NS(=O)(=O)c3cccc(C(F)(F)F)c3)C(=O)O)cc2N)n1	0.121	0.0017	71	
Nc1cc(C[C@H](NS(=O)(=O)c2cccc(C(F)(F)F)c2)C(=O)O)ccc1OCCCCN=C1NCCCN1	0.101	0.0008		

Source: ChEMBL document CHEMBL1154662, “alphavbeta3 Integrin-targeting Arg-Gly-Asp (RGD) peptidomimetics containing oligoethylene glycol (OEG) spacers” (J Med Chem, 2009)
